Sampled rows, rich in hits. Any-hit rate of the full collection: about 2.4%.
TMEM16A inh: TMEM16A chloride channel inhibitors, primary screen, cell-based, HTS; Anoctamin-1 (Mus musculus), Q8BHY3; HEK293 TMEM16A/YFP iodide influx fluorescence, ionomycin; normalized B-score (activity score, 25-100; higher = stronger inhibition) at 10 µM; actives 1.2% (n = 310,000);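 active = ratio plate-corrected score three or more library SD toward inhibition, starting fluorescence score within five deviations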;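 note: score derived from kinetic fluorescence span divided by baseline fluorescence per well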
Target sequence (Q8BHY3 whole entry, looked up): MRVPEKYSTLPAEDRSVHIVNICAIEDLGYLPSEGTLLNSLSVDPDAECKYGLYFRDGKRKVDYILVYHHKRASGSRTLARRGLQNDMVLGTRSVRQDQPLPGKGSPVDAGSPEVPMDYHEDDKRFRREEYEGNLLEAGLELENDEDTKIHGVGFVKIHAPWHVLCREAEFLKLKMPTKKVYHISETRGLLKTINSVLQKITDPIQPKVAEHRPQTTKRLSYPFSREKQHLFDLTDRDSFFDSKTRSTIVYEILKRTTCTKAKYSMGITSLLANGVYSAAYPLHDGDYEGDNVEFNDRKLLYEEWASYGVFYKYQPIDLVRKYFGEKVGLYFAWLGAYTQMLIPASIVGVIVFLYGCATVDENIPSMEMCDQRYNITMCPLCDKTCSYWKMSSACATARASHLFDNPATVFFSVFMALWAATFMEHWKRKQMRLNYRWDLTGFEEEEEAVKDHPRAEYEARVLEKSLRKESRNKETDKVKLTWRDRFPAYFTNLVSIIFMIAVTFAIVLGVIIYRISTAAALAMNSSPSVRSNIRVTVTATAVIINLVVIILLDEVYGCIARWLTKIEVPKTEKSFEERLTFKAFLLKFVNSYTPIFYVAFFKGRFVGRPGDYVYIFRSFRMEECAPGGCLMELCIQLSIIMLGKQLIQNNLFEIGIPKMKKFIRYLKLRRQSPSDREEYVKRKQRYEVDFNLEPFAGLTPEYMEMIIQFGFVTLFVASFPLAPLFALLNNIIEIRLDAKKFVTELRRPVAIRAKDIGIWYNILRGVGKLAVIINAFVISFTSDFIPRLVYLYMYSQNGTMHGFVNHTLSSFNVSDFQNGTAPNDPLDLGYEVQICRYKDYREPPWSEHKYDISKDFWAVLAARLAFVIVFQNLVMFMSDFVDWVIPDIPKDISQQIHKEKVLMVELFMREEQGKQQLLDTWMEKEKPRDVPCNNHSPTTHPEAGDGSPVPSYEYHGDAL
UBC13 polyUb: UBC13 polyubiquitin chain formation inhibitors, primary screen, biochemical, TR-FRET, uHTS; Ubiquitin-conjugating enzyme E2 N (Homo sapiens), P61088; inhibition, % at 20 µM; actives 0.47% (n = 330,000); in the data active = inhibition above about 45%, passing the limit was not always enough
ANO1 activ: TMEM16A chloride channel activators or potentiators, primary screen, cell-based, HTS; Anoctamin-1 (Mus musculus), Q8BHY3; HEK293 TMEM16A/YFP-H148Q/I152L, iodide quench fluorescence; hits give low values; B-score at 10 µM; actives 0.3% (n = 340,000);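 active = fluorescence-ratio B-score plate-corrected deviation score at least 3 library SD below zero, with starting fluorescence score within 5 deviations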;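 note: channel opened by trigger with iodide after compound preincubation; score built on the fluorescence ratio of max minus min over baseline; more negative score means more quench and so TMEM16A activation or potentiation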
Apaf1 inhib: inhibitors of human Apaf-1 apoptosome, primary screen, biochemical, DEVD-Rh110 fluorescence, uHTS; reconstituted apoptosome caspase-3 activity; Apoptotic protease-activating factor 1 (Homo sapiens), O14727; inhibition, % at 20 µM; actives 0.71% (n = 330,000); AID 489030, 2010; active = inhibition of at least 40% at 20 µM;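 note: plate controls were DMSO wells for no effect and DEVD-CHO caspase inhibitor wells for full effect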
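Material: cell-free apoptosome with Apaf-1, procaspase-3 and caspase-9; Buffer or medium: Hepes pH 7.5 with detergent and BSA; Reagent: cytochrome c trigger plus (Z-DEVD)2-Rh110 caspase-3 substrate; Times: compound with Apaf-1, dATP, procaspase-3 30 min, then 50 min reaction, room temperature; Technique: Rh110 fluorescence intensity.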
FID counter: compounds displacing fluorescent DNA intercalator, primary screen, artefact control for HCV NS3 helicase inhibitor project, biochemical, FID fluorescence. DNA fluorescent intercalator displacement. inhibition, % at 7.9 µM. actives 0.17% (n = 290,000). AID 1845, 2009; in the data active = inhibition above about 37%;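 note: 0% = vehicle and 100% = reference compound; higher means more ethidium bromide displaced from hairpin DNA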
Active calls of the source: *; i = inactive; . = no result shown.

SMILES | TMEM16A inh | UBC13 polyUb | ANO1 activ | Apaf1 inhib | FID counter
CN(CC(=O)Nc1ccccc1Cl)C(=O)COC(=O)c1nc(Cl)c(Cl)c(Cl)c1Cl | i | -3.9 | i | 21.8 | -22.5
CCCNC(=O)Nc1cc(S(=O)(=O)CC)ccc1O | i | 1.4 | i | -14.6 | -3.5
CCOc1ccc(C(=O)NCc2ccccc2OC)cc1 | i | -13.5 | i | -3.3 | -8.7
O=[N+]([O-])c1ccccc1-c1ccc(C(=S)N2CCCCC2)o1 | i | -37.8 | i | 28.4 | -3.3
Cc1onc(-c2ccccc2)c1C(=O)NNC(=S)NC(=O)c1ccc(Cl)cc1Cl | 100* | -13.6 | i | 2.6 | -7.8
C/C=C/C(=O)Nc1cccc(C2=NOC3(C2)C[C@H](C(N)=O)N(C(=O)c2ccccc2C(=O)c2ccccc2)C3)c1 (some centres not stated) | . | 52.1* | . | 7.4 | .
CC(=O)c1ccc(NC(=S)Nc2cccc3cnccc23)cc1 | i | -57.5 | i | 96.3* | 1.7
COC(=O)c1ccc(CN(c2ccc(C(=O)O)c(O)c2)S(=O)(=O)c2ccc(Cl)c([N+](=O)[O-])c2)cc1 | 100* | . | i | . | -1.3
CCC(C)(C)NC(=O)COc1ccc(C(=O)c2ccccc2)cc1 | 25* | -0.7 | i | 4.7 | -10.4
Cc1ccc(N/N=C(\C#N)C(N)=S)cc1C | 100* | -17.0 | i | -1.9 | -0.9
Cc1cc(C)cc(NC(=O)C2CCN(S(C)(=O)=O)CC2)c1 | i | 0.9 | i | -67.0 | -5.6
COC(=O)c1sc(NC(=O)CN2CCN(c3cccc(Cl)c3)CC2)c(C(=O)OC)c1C | . | . | i | . | .
CCCNC(=O)OC[C@H]1O[C@H](CCO/N=C/C[C@@H]2C=C[C@H](OC(C)=O)[C@@H](COC(C)=O)O2)C=C[C@@H]1Oc1ccc(OC)cc1 | 25* | 14.1 | . | 5.4 | -42.9
COc1ccc(CCNC(=O)c2cc3c(=O)n4ccccc4nc3n(CCCN3CCOCC3)c2=N)cc1OC | i | -8.6 | i | -8.6 | 46.1*
Nc1c(/C=C2/C=CC(=O)C(O)=C2)c(=O)nc2sc(CC(=O)N3CCCCC3)nn12 | i | -28.5 | -5.45* | 3.7 | -31.4
CC(C)(C)NC(=O)N1CCCC(C(=O)c2cccc(Cl)c2)C1 (configuration not stated) | i | 2.8 | i | -8.5 | -6.6
CN(c1ccccc1C(=O)Nc1cccc([N+](=O)[O-])c1)S(C)(=O)=O | i | 0.0 | i | -6.2 | -0.4
CCN(CC(=O)NCc1cccs1)C(=O)C1CC(=O)N(c2ccc(OC)cc2OC)C1 (configuration not stated) | i | -0.7 | i | 51.4* | .
CC[C@H](C)/C=C(C)/C=C/C1=CC2=CC(=O)[C@]3(C)OC(=O)[C@@H](C(C)=O)[C@@H]3C2=CO1 | i | -22.0 | i | 2.5 | -40.1
Cc1ccc(-c2csc(NC(=O)CSc3nc(C)cc(=O)[nH]3)n2)cc1 | i | 35.9 | . | -18.4 | -11.6
C/C(=N/OC(=O)c1ccccc1Br)c1ccc(C)cc1 | 25* | -0.2 | i | 13.5 | -24.1
CCOC(=O)N1CCN(Cc2cc(=O)oc3cc4c(cc23)CCC4)CC1 | i | 0.2 | -13.6* | 8.9 | -9.9
CC(C)Cn1c(N)c(C(=O)COC(=O)C2CC(=O)N(Cc3ccccc3Cl)C2)c(=O)n(C)c1=O (configuration not stated) | i | -4.3 | -4.62* | 11.4 | 0.8
CCOc1ccc(NS(=O)(=O)c2cc3c(cc2C)N(C)CCO3)cc1 | i | -5.7 | -9.04* | -0.6 | -28.4
COc1ccc2cc(-c3[nH]ncc3CN3CCCC3c3nonc3C)ccc2c1 (configuration not stated) | i | -3.0 | i | -6.9 | 6.2
Cc1ccc(-c2nn(-c3ccccc3)cc2/C=N/NC(=O)c2ccc(Br)o2)cc1 | 100* | -14.0 | i | 3.6 | -2.3
CCn1cc(C(=O)N[C@H](C(=O)NCCCO)C(C)C)c(=O)c2cc3c(cc21)OCO3 | i | 3.3 | i | 2.8 | -10.6
O=C(C[n+]1cc(-c2ccccc2)n2c1CCCCC2)c1ccc(Br)cc1 | i | 15.9 | i | -4.1 | 41.9*
COc1ccc(N2CCN(C(=O)COC(=O)Cc3cccc(OC)c3)CC2)cc1 | i | 1.9 | i | -0.2 | .

Screens from PubChem BioAssay.
